In ChEMBL document CHEMBL4373675, “Derivatisation of parthenolide to address chemoresistant chronic lymphocytic leukaemia” (Medchemcomm, 2019):
Activity calls are given as the source filed them. No cut-off for these calls is given here.

What was measured:
[1] = AUC in mouse at 10 mg/kg, po; format: ADME, organism-based; details: in vivo
[2] = AUC (0 to infinity) in mouse at 1 mg/kg, iv; format: ADME, organism-based; set-up: dose 1 mg/kg, route intravenous, time infinity; details: in vivo
MEC1 = assay: Antiproliferative activity against human MEC1 cells assessed as cell death in presence of ROS scavenger N-acetyl-L-cysteine by alamar blue assay; format: functional, cell-based
How it was run: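 MEC1 CLL cells (ATCC; carry mutated p53) were pretreated with N-acetylcysteine and then exposed to compound across a concentration series. Viability was read by alamarBlue, and EC50 was taken from concentration-activity plots.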

[3] = Intrinsic clearance in mouse hepatocytes assessed as per million cells; format: ADME, cell-based, Hepatocyte; details: read-out: CLH
How it was run: (§1)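 Metabolic stability was measured in mouse hepatocytes. Intrinsic clearance is given in µL min⁻¹ per million cells, alongside half-life in min.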

[4] = Half life in aqueous solution at pH 7.4; format: physicochemical
[5] = Tmax in mouse at 10 mg/kg, po; format: ADME, organism-based; details: in vivo
[6] = Permeability across basolateral to apical side in human Caco2 cells; format: ADME, cell-based; details: Caco-2
How it was run: (§2)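 Permeability was measured in a Caco-2 monolayer at pH 7.4 in both the apical-to-basolateral and basolateral-to-apical directions. Results are given as mean apparent permeability (Papp, 10⁻⁶ cm s⁻¹), and efflux ratio was derived from the two directions.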

[7] = Volume of distribution at steady state in mouse at 1 mg/kg, iv; format: ADME, organism-based; details: in vivo, read-out: Vdss
[8] = Oral bioavailability in mouse at 10 mg/kg; format: ADME, organism-based; details: in vivo
[9] = Half life in mouse hepatocytes; format: ADME, cell-based, Hepatocyte; how it was run: as §1
[10] = Permeability across apical to basolateral side in human Caco2 cells; format: ADME, cell-based; details: Caco-2; how it was run: as §2

| AUC(0-inf) [1] [ng·h/mL] | AUC(0-inf) [2] [ng·h/mL] | hepatocyte CLint [3] [µL/min/1e6 cells] | half-life [4] [h] | Tmax [5] [h] | Papp B→A [6] [×10⁻⁶ cm/s] | Vd [7] [L/kg] | bioavailability [8] [%] | half-life [9] [h] | Papp A→B [10] [×10⁻⁶ cm/s] | SMILES | Activity (MEC1) |
| --- | --- | --- | --- | --- | --- | --- | --- | --- | --- | --- | --- |
| 1700 | 289 | 22 |  |  |  |  |  |  |  | C/C1=C\CC[C@@]2(C)O[C@@H]2[C@H]2OC(=O)[C@@H](CN3CCC(c4cc(O)nc(C)n4)CC3)[C@@H]2CC1 | inactive |
|  |  | 16 |  |  |  |  |  |  |  | C/C1=C\CC[C@@]2(C)O[C@@H]2[C@H]2OC(=O)[C@@H](CN[C@@H](Cc3ccccc3)C(=O)O)[C@@H]2CC1 |  |
| 711 | 80.5 | 22 | > 2 | 0.5 | 16.2 | 11.6 | 95.8 | 1.08 | 15.9 | C/C1=C/CC[C@@]2(C)O[C@@H]2[C@H]2OC(=O)[C@@H](CN3CCCC3)[C@@H]2CC1 |  |
